Published values from different studies.
Lines come from different studies, so protocols differ.
SQLE: Squalene monooxygenase (SQLE, Homo sapiens, UniProt Q14534)
Tspo: Translocator protein (Tspo, Rattus norvegicus, UniProt P16257)
ADRA1A: Alpha-1A adrenergic receptor (ADRA1A, Homo sapiens, UniProt P35348)

| SMILES | target | assay | system | conditions | Ki [µM] |
| --- | --- | --- | --- | --- | --- |
| N#Cc1ccc2c(c1)N(CCCN1CCC(O)CC1)c1ccccc1S2 | SQLE | enzyme activity, inhibitor | – | – | 0.69 |
| CCOC(=O)[C@@]12C[C@@H]1[C@@H](n1cnc3c(NCc4cccc(Cl)c4)nc(C#Cc4ccc(Cl)s4)nc31)[C@H](O)[C@@H]2O | Tspo | cell-free assay, radioligand | – | – | 0.51 |
| COc1cc2c3c(c1OC)-c1c(OC)ccc(N4CCOCC4)c1CC3N(C)CC2 (stereo not shown) | ADRA1A | cell-free assay, radioligand | – | – | 0.643 |
| COc1cc(O)c2c(c1)oc(=O)c1c3cc(O)c(O)cc3oc21 | Alpha-glucosidase MAL12 (MAL12, Saccharomyces cerevisiae S288c, UniProt P53341) | enzyme activity, inhibitor | – | – | 30 |
| C=CC(=O)N1C[C@H](Nc2ncnc3[nH]ccc23)CC[C@@H]1C | Solute carrier family 22 member 6 (SLC22A6, Homo sapiens, UniProt Q4U2R8) | transporter uptake, inhibitor | HEK293 | pH 7.4 | 156 |
| Cc1cc(Oc2ncccc2CN2CCN(c3cccc(Cl)c3Cl)CC2)ccc1-c1c(C)c(=O)[nH]c(=O)n1C | ADRA1A | ligand displacement, radioligand | – | – | 1.93 |
| O=c1cc(-c2ccc(O)cc2)oc2cc(O[C@@H]3O[C@H](CO)[C@@H](O)[C@H](O)[C@H]3O)cc(O)c12 | SQLE | enzyme activity, inhibitor | – | – | 0.66 |
| OC[C@@]12C[C@@H]1[C@@H](n1cnc3c(NC(C4CCC4)C4CCC4)nc(C#Cc4ccc(Cl)s4)nc31)[C@H](O)[C@@H]2O | Tspo | cell-free assay, radioligand | – | – | 0.67 |
| Cc1cc(Oc2ncccc2CN2CCN(c3ccccc3Cl)CC2)ccc1-c1c(C)c(=O)[nH]c(=O)n1C | ADRA1A | ligand displacement, radioligand | – | – | 0.93 |
| COc1cc2c3c(c1OC)-c1c(OC)ccc(-c4ccc(C#N)cc4)c1CC3N(C)CC2 (stereo not shown) | ADRA1A | cell-free assay, radioligand | – | – | 0.322 |
| COc1ccc(Cl)cc1N1CCN(Cc2cccnc2Oc2ccc(-c3c(C)c(=O)[nH]c(=O)n3C)c(C)c2)CC1 | ADRA1A | ligand displacement, radioligand | – | – | 0.353 |
| O=C[C@H](O)[C@@H](O)[C@H](O)[C@H](O)COP(=O)(O)O | Hexokinase HKDC1 (Homo sapiens, UniProt Q2TB90) | enzyme activity, inhibitor | – | pH 8 | 3400 |
| Cc1cc(Oc2ncccc2CN2CCN(c3ccccc3[N+](=O)[O-])CC2)ccc1-c1c(C)c(=O)[nH]c(=O)n1C | ADRA1A | ligand displacement, radioligand | – | – | 1.98 |
| COc1cc(C2Oc3cc([C@H]4Oc5cc(O)cc(O)c5C(=O)[C@@H]4O)ccc3OC2CO)ccc1O (stereo partly shown) | SQLE | enzyme activity, inhibitor | – | – | 1.42 |
| CCN(CC)C(C)CN1c2ccccc2Sc2ccccc21 (stereo not shown) | SQLE | enzyme activity, inhibitor | – | – | 0.65 |
| Cc1cc(Oc2ncccc2CN2CCN(CCc3ccccc3)CC2)ccc1-c1c(C)c(=O)[nH]c(=O)n1C | ADRA1A | ligand displacement, radioligand | – | – | 0.296 |
